ChEMBL document CHEMBL5620388, “Quinolone analogues of benzothiazinone: Synthesis, antitubercular structure-activity relationship and ADME profiling” (Eur J Med Chem, 2023)
Converted amounts (≈) assume the structure as drawn.

How the values were obtained:
[1] = tested on: Mycobacterium tuberculosis; assay: Antimicrobial activity against Mycobacterium tuberculosis H37Rv expressing GFP supplemented with casitone/glucose/tyloxapol assessed as reduction in bacterial growth measured on day 14; format: functional; settings: 336 h, time 14 day
Summary of the method: (§1)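 Line 1 medium is 7H9 with ADC and 0.05% Tween80. Line 2 medium is 7H9 with 0.03% casitone, 0.4% glucose and 0.05% tyloxapol. Incubated at 37 °C, 5% CO2, humidified. Fluorescence (ex 485/em 520) read at day 14 and normalised to rifampicin (2× MIC) and 5% DMSO controls. MIC90 is the lowest concentration giving >90% inhibition.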

[2] = tested on: Mycobacterium tuberculosis; assay: Antimicrobial activity against Mycobacterium tuberculosis H37Rv expressing GFP supplemented with albumin/dextrose/catalase/glucose/tween80 assessed as reduction in bacterial growth measured on day 14; format: functional; settings: 336 h, time 14 day; summary of the method: as §1
[3] = tested on: Mycobacterium tuberculosis; assay: Antitubercular activity against Mycobacterium tuberculosis H37Rv assessed as reduction in microbial growth measured for 14 days; format: functional; settings: 336 h, time 14 day
Summary of the method: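 Strains were H37Rv, the fluoroquinolone-resistant GyrA G88C mutant, and the dprE1 P116S and C387S mutants. All were cultured in standard Middlebrook 7H9 with ADC supplement.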

[4] = Cytotoxicity against HEK293 cells assessed as reduction in cell viability incubated for 20 hrs by resazurin staining based assay; format: toxicity; settings: human
Summary of the method: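 HEK-293 cells grown in DMEM with 10% FBS, seeded at 5×10^3 cells/well into compound-containing plates, 20 h at 37 °C, 5% CO₂. Resazurin added for a further 3 h, fluorescence read at ex 560/em 590 nm. CC₅₀ from sigmoidal dose-response fit (variable top, bottom, slope) of inhibition vs log concentration. Highest concentration tested 32 µg/mL.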

[5] = Aqueous solubility of compound in PBS at pH6.5 incubated for 24 hrs by shake-flask method; format: physicochemical; settings: pH 6.5
Summary of the method: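 Miniaturised shake-flask, 96-well: 4 µL of 10 mM DMSO stock dried down, then phosphate-buffered saline pH 6.5 added; shaken 24 h at 25 °C, centrifuged 3500 g for 15 min. Supernatant quantified by HPLC-DAD against a 10–220 µM calibration curve prepared in DMSO.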

[6] = Lipophilicity, log P of the compound in octanol/buffer incubated for 2 hrs under shaking condition by shake flask based HPLC-UV method; format: physicochemical
Summary of the method: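 LogD at pH 7.4 by miniaturised shake-flask in deep-well plates. Compound partitioned between equal volumes of 1-octanol and PBS pH 7.4, shaken vigorously 2 h at 25 °C. Phases separated, each analysed by HPLC-UV with diode array detection. LogD calculated from peak areas in octanol and buffer.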

[7] = Metabolic stability in human liver microsome assessed as parent compound remaining after 30 mins by LC-MS/MS analysis; format: ADME; settings: liver microsomes, read-out: Stability
Summary of the method: (§2)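 Compound at 1 µM incubated with liver microsomes at 0.4 mg/mL, 37 °C for 30 min. Human microsomes were mixed gender, rat were male IGS, mouse were male CD1. Quenched with ice-cold acetonitrile containing internal standard and centrifuged. Parent disappearance measured by LC-MS/MS, with half-life and clearance from standard equations.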

[8] = Metabolic stability in rat liver microsome assessed as parent compound remaining after 30 mins by LC-MS/MS analysis; format: ADME; settings: liver microsomes, read-out: Stability; summary of the method: as §2
[9] = Metabolic stability in CD-1 mouse liver microsome assessed as parent compound remaining after 30 mins by LC-MS/MS analysis; format: ADME; settings: liver microsomes, read-out: Stability; summary of the method: as §2
[10] = Metabolic stability in human liver microsome assessed as intrinsic clearance measured for 30 mins by LC-MS/MS analysis; format: ADME; settings: liver microsomes, read-out: CLH; summary of the method: as §2
[11] = Metabolic stability in rat liver microsome assessed as intrinsic clearance measured for 30 mins by LC-MS/MS analysis; format: ADME; settings: liver microsomes, read-out: CLH; summary of the method: as §2
[12] = Metabolic stability in CD-1 mouse liver microsome assessed as intrinsic clearance measured for 30 mins by LC-MS/MS analysis; format: ADME; settings: liver microsomes, read-out: CLH; summary of the method: as §2

Compound | MIC90 [1] [µM] | MIC90 [2] [µM] | also measured
O=C(O)c1c[nH]c2c([N+](=O)[O-])cc(C(F)(F)F)cc2c1=O | 62.5 (≈ 18.9 µg/mL) | > 125 | 
O=C(NCCc1ccc(C(F)(F)F)cc1)c1c[nH]c2c([N+](=O)[O-])cc(C(F)(F)F)cc2c1=O | < 0.244 | < 0.244 | MIC90 [3]: 0.9 µM; CC50 at 20 h [4]: > 20 µM; solubility thermodynamic at 24 h [5]: < 5 µM; logD at 2 h [6]: 4.4; remaining at 0.5 h [7]: 68%; remaining at 0.5 h [8]: 68%; remaining at 0.5 h [9]: 67%; microsomal CLint [10]: 31.7 µL/min/mg; microsomal CLint [11]: 33.2 µL/min/mg; microsomal CLint [12]: 33.3 µL/min/mg
O=C(NCc1cccc(Cl)c1)c1c[nH]c2c([N+](=O)[O-])cc(C(F)(F)F)cc2c1=O | > 125 | 2.99 (≈ 1.27 µg/mL) | 
CCOC(=O)c1c[nH]c2c([N+](=O)[O-])cc(C(F)(F)F)cc2c1=O | < 0.244 | < 0.244 | 
O=c1c(Br)c[nH]c2c([N+](=O)[O-])cc(C(F)(F)F)cc12 | 1.6 (≈ 0.539 µg/mL) | 16 (≈ 5.39 µg/mL) | 
O=C(Nc1cccc(C(F)(F)F)c1)c1cnc2c([N+](=O)[O-])cc(C(F)(F)F)cc2c1Cl | 0.7 (≈ 0.325 µg/mL) | 31.2 (≈ 14.5 µg/mL) | 
O=C(NCCc1ccc(F)cc1)c1c[nH]c2c([N+](=O)[O-])cc(C(F)(F)F)cc2c1=O | < 0.244 | 0.9 (≈ 0.381 µg/mL) | MIC90 [3]: 2 µM; CC50 at 20 h [4]: > 20 µM; solubility thermodynamic at 24 h [5]: < 5 µM; logP at 2 h [6]: 4; remaining at 0.5 h [7]: 73%; remaining at 0.5 h [8]: 75%; remaining at 0.5 h [9]: 56%; microsomal CLint [10]: 25.9 µL/min/mg; microsomal CLint [11]: 23.4 µL/min/mg; microsomal CLint [12]: 48.8 µL/min/mg
O=C(NCCc1ccc(Cl)cc1)c1c[nH]c2c([N+](=O)[O-])cc(C(F)(F)F)cc2c1=O | < 0.244 | < 0.244 | MIC90 [3]: 1.9 µM; CC50 at 20 h [4]: > 20 µM; solubility thermodynamic at 24 h [5]: < 5 µM; logD at 2 h [6]: 4.3; remaining at 0.5 h [7]: 75%; remaining at 0.5 h [8]: 80%; remaining at 0.5 h [9]: 76%; microsomal CLint [10]: 24.3 µL/min/mg; microsomal CLint [11]: 18.4 µL/min/mg; microsomal CLint [12]: 23 µL/min/mg
NNC(=O)c1c[nH]c2c([N+](=O)[O-])cc(C(F)(F)F)cc2c1=O | > 125 | > 125 | 
O=C(NCc1ccc(F)cc1)c1c[nH]c2c([N+](=O)[O-])cc(C(F)(F)F)cc2c1=O | > 125 | 8.1 (≈ 3.32 µg/mL) | 
Cc1ccc(CCNC(=O)c2c[nH]c3c([N+](=O)[O-])cc(C(F)(F)F)cc3c2=O)cc1 | > 125 | 0.244 (≈ 0.102 µg/mL) | 
O=c1cc[nH]c2c([N+](=O)[O-])cc(C(F)(F)F)cc12 | 62.5 (≈ 16.1 µg/mL) | 16 (≈ 4.13 µg/mL) | 
O=C(NCc1ccc(Cl)cc1)c1c[nH]c2c([N+](=O)[O-])cc(C(F)(F)F)cc2c1=O | > 125 | 7.4 (≈ 3.15 µg/mL) | 
O=C(NCc1ccc(F)c(F)c1)c1c[nH]c2c([N+](=O)[O-])cc(C(F)(F)F)cc2c1=O | 7 (≈ 2.99 µg/mL) | 31.3 (≈ 13.4 µg/mL) | 
O=C(NCc1ccccc1Cl)c1c[nH]c2c([N+](=O)[O-])cc(C(F)(F)F)cc2c1=O | 0.5 (≈ 0.213 µg/mL) | 0.8 (≈ 0.341 µg/mL) | 
O=C(NCc1cccc(F)c1)c1c[nH]c2c([N+](=O)[O-])cc(C(F)(F)F)cc2c1=O | 0.5 (≈ 0.205 µg/mL) | 3 (≈ 1.23 µg/mL) | 
Cc1cccc(CNC(=O)c2c[nH]c3c([N+](=O)[O-])cc(C(F)(F)F)cc3c2=O)c1 | < 0.244 | 2.9 (≈ 1.18 µg/mL) | 
NNC(=O)c1ccncc1 [ISONIAZID] |  |  | MIC90 [3]: 3.5 µM
COc1c(N2C[C@@H]3CCCN[C@@H]3C2)c(F)cc2c(=O)c(C(=O)O)cn(C3CC3)c12 [MOXIFLOXACIN] |  |  | MIC90 [3]: 0.1 µM
CO[C@H]1/C=C/O[C@@]2(C)Oc3c(C)c(O)c4c(O)c(c(/C=N/N5CCN(C)CC5)c(O)c4c3C2=O)NC(=O)/C(C)=C\C=C\[C@H](C)[C@H](O)[C@@H](C)[C@@H](O)[C@@H](C)[C@H](OC(C)=O)[C@@H]1C [RIFAMPIN] | 0.01 (≈ 0.00823 µg/mL) | 0.01 (≈ 0.00823 µg/mL) | 
